Series [1] deals with HBL-100. In words: Antiproliferative activity against human HBL100 cells after 48 hrs by SRB assay. The series is classed as functional. As to conditions: HBL-100, 48 h. The essentials: (§1)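 Human solid tumor lines and three immortalized nontumor lines in culture, exposed to the test agent. Read-out is growth inhibition, reported as GI50 (μM).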
On the technique in general: The SRB assay estimates cell density from bound dye.

For series [2], the system named is HeLa. In words: Antiproliferative activity against human HeLa cells after 48 hrs by SRB assay. The series is classed as functional. A digest of the protocol: as §1
Series [3] concerns SW1573. In words: Antiproliferative activity against human SW1573 cells after 48 hrs by SRB assay. Format: functional. As to conditions: SW1573, 48 h. A digest of the protocol: as §1
Series [4] concerns T47D. In words: Antiproliferative activity against human T47D cells after 48 hrs by SRB assay. Format: functional. The essentials: as §1
Series [5] relates to WiDr. In words: Antiproliferative activity against human WiDr cells after 48 hrs by SRB assay. Format: functional. The essentials:
as §1

Series [6] in a line: Antiproliferative activity against human HS27 cells after 48 hrs by SRB assay. Format: cell-based. The essentials: as §1
Series [7] is described as follows: Antiproliferative activity against human MCF10A cells after 48 hrs by SRB assay. Format: cell-based, MCF-10A. A digest of the protocol:
as §1

Series [8] has as its system SW1573. In words: Cell cycle arrest in human SW1573 cells assessed as accumulation of cells in G2/M phase after 24 hrs by flow cytometry. Format: functional, cell-based. A digest of the protocol:
(§2)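 Flow cytometry of DNA content, giving the G0/G1, S, G2/M and sub-G1 fractions. Cells treated for 24 h at three doses alongside untreated controls. Values are means of at least two experiments.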
A general note: In flow cytometry, cells or beads pass a laser one at a time.

In series [9] the test system is HBL-100. In words: Cell cycle arrest in human HBL100 cells assessed as accumulation of cells in G2/M phase after 24 hrs by flow cytometry. Format: functional, cell-based. A digest of the protocol: as §2
For series [10], the system named is HeLa. In words: Cell cycle arrest in human HeLa cells assessed as accumulation of cells in G2/M phase after 24 hrs by flow cytometry. The series is classed as functional, cell-based. A digest of the protocol:
as §2

Series [11] relates to T47D. In words: Cell cycle arrest in human T47D cells assessed as accumulation of cells in G2/M phase after 24 hrs by flow cytometry. Format: functional, cell-based. The essentials:
as §2

Series [12] has as its system WiDr. In words: Cell cycle arrest in human WiDr cells assessed as accumulation of cells in G2/M phase after 24 hrs by flow cytometry. Format: functional, cell-based. The essentials:
as §2

Series [13] has as its system HBL-100. In words: Induction of apoptosis in human HBL100 cells assessed as early apoptotic cells at 2 uM after 24 hrs by annexin V/Pi staining technique. Format: functional.
Series [14] deals with HBL-100. In words: Induction of apoptosis in human HBL100 cells assessed as late apoptotic cells at 2 uM after 24 hrs by annexin V/Pi staining technique. The series is classed as functional.
Series [15] deals with HBL-100. In words: Induction of apoptosis in human HBL100 cells assessed as early apoptotic cells at 4 uM after 24 hrs by annexin V/Pi staining technique. Format: functional.
Series [16] has as its system HBL-100. In words: Induction of apoptosis in human HBL100 cells assessed as late apoptotic cells at 4 uM after 24 hrs by annexin V/Pi staining technique. Format: functional.
The test system of series [17] is HeLa. In words: Induction of apoptosis in human HeLa cells assessed as early apoptotic cells at 6 uM after 24 hrs by annexin V/Pi staining technique. Format: functional.
The test system of series [18] is HeLa. In words: Induction of apoptosis in human HeLa cells assessed as late apoptotic cells at 6 uM after 24 hrs by annexin V/Pi staining technique. Format: functional.
For series [19], the system named is HeLa. In words: Induction of apoptosis in human HeLa cells assessed as early apoptotic cells at 8 uM after 24 hrs by annexin V/Pi staining technique. The series is classed as functional.
In series [20] the test system is HeLa. In words: Induction of apoptosis in human HeLa cells assessed as late apoptotic cells at 8 uM after 24 hrs by annexin V/Pi staining technique. Format: functional.
The test system of series [21] is T47D. In words: Induction of apoptosis in human T47D cells assessed as early apoptotic cells at 6 uM after 24 hrs by annexin V/Pi staining technique. The series is classed as functional.
Series [22] concerns T47D. In words: Induction of apoptosis in human T47D cells assessed as late apoptotic cells at 6 uM after 24 hrs by annexin V/Pi staining technique. The series is classed as functional.
The subject of series [23] is T47D. In words: Induction of apoptosis in human T47D cells assessed as early apoptotic cells at 8 uM after 24 hrs by annexin V/Pi staining technique. Format: functional.
Series [24] relates to T47D. In words: Induction of apoptosis in human T47D cells assessed as late apoptotic cells at 8 uM after 24 hrs by annexin V/Pi staining technique. Format: functional.
The test system of series [25] is WiDr. In words: Induction of apoptosis in human WiDr cells assessed as early apoptotic cells at 6 uM after 24 hrs by annexin V/Pi staining technique. The series is classed as functional.
Series [26] deals with WiDr. In words: Induction of apoptosis in human WiDr cells assessed as late apoptotic cells at 6 uM after 24 hrs by annexin V/Pi staining technique. The series is classed as functional.
In series [27] the test system is WiDr. In words: Induction of apoptosis in human WiDr cells assessed as early apoptotic cells at 8 uM after 24 hrs by annexin V/Pi staining technique. Format: functional.
Series [28] relates to WiDr. In words: Induction of apoptosis in human WiDr cells assessed as late apoptotic cells at 8 uM after 24 hrs by annexin V/Pi staining technique. Format: functional.
Series [29] deals with HeLa. In words: Induction of DNA damage in human HeLa cells assessed as phosphorylation of ChK2 at 7.5 uM after 24 hrs by immunoblotting. Format: functional, cell-based. The essentials: (§3)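 HeLa cells exposed at 7.5 μM, sampled at 3, 6, 12 and 24 h. Protein extracts probed by Western blot for phospho-Chk2, phospho-H2AX and cyclin B1. Phospho-histone H3 Ser10 detected with a phospho-specific antibody. Includes a positive-control lane.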

Series [30] deals with HeLa. In words: Induction of DNA damage in human HeLa cells assessed as phosphorylation of H2AX at 7.5 uM after 24 hrs by immunoblotting. Format: functional, cell-based. A digest of the protocol: as §3
A general note: Immunoblotting shows a protein as a band on a membrane.

Series [31] relates to HeLa. In words: Induction of DNA damage in human HeLa cells assessed as expression of cyclin B1 uM after 24 hrs by immunoblotting. The series is classed as functional, cell-based. The essentials:
as §3

The target in series [32] is DNA topoisomerase 2-alpha (Homo sapiens) (UniProt P11388). In words: Inhibition of human topoisomerase 2 alpha assessed as inhibition of decatenation of KDNA at 100 uM after 30 to 60 mins by gel electrophoresis with ethidium bromide relative to control. The essentials:
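Decatenation assay: purified TOP2 incubated with kinetoplast DNA. Released minicircles (nicked, supercoiled and relaxed forms) resolved by agarose gel electrophoresis. Compared with lanes without enzyme and with enzyme alone, plus reference TOP2 inhibitors.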

For series [33] the target is unchanged. In words: Inhibition of human topoisomerase 2 alpha assessed as inhibition of relaxation of SC plasmid pHOT1 at 100 uM after 30 to 60 mins by gel electrophoresis relative to control. The essentials:
(§4)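 Purified TOP2 incubated with negatively supercoiled plasmid pHOT1. Supercoiled, nicked and relaxed topoisomers separated by agarose gel electrophoresis. Compared with lanes without enzyme and with enzyme alone.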

The target is the same in series [34]. In words: Inhibition of human topoisomerase 2 alpha assessed as inhibition of relaxation of Rel plasmid pHOT1 at 100 uM after 30 to 60 mins by gel electrophoresis relative to control. The essentials: as §4
Series [35] shares this target. In words: Inhibition of human topoisomerase 2 alpha assessed as inhibition of relaxation of NcK plasmid pHOT1 at 100 uM after 30 to 60 mins by gel electrophoresis relative to control. The essentials:
as §4

Series [36] has the same target. In words: Inhibition of human topoisomerase 2 alpha assessed as inhibition of formation of Lin form of plasmid pHOT1 at 100 uM after 30 to 60 mins by gel electrophoresis inthe presence of exsess of ethidium bromide relative to control. A digest of the protocol:
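Cleavage-complex assay: purified TOP2 incubated with plasmid pHOT1. Agarose gel electrophoresis detects the linear (Lin) DNA form produced by trapped enzyme-cut intermediates.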

Series [37] concerns hTERT-HPNE (Homo sapiens). In words: Antiproliferative activity against hTERT-HPNE cells after 48 hrs by SRB assay.

These results are taken from ChEMBL document CHEMBL1157743, “Mitotic arrest induced by a novel family of DNA topoisomerase II inhibitors” (J Med Chem, 2010).

Activity calls are given as the source filed them. No cut-off for these calls is given here. Bounds are passed on as bounds.

Sequence of DNA topoisomerase 2-alpha (Homo sapiens) (P11388 whole entry): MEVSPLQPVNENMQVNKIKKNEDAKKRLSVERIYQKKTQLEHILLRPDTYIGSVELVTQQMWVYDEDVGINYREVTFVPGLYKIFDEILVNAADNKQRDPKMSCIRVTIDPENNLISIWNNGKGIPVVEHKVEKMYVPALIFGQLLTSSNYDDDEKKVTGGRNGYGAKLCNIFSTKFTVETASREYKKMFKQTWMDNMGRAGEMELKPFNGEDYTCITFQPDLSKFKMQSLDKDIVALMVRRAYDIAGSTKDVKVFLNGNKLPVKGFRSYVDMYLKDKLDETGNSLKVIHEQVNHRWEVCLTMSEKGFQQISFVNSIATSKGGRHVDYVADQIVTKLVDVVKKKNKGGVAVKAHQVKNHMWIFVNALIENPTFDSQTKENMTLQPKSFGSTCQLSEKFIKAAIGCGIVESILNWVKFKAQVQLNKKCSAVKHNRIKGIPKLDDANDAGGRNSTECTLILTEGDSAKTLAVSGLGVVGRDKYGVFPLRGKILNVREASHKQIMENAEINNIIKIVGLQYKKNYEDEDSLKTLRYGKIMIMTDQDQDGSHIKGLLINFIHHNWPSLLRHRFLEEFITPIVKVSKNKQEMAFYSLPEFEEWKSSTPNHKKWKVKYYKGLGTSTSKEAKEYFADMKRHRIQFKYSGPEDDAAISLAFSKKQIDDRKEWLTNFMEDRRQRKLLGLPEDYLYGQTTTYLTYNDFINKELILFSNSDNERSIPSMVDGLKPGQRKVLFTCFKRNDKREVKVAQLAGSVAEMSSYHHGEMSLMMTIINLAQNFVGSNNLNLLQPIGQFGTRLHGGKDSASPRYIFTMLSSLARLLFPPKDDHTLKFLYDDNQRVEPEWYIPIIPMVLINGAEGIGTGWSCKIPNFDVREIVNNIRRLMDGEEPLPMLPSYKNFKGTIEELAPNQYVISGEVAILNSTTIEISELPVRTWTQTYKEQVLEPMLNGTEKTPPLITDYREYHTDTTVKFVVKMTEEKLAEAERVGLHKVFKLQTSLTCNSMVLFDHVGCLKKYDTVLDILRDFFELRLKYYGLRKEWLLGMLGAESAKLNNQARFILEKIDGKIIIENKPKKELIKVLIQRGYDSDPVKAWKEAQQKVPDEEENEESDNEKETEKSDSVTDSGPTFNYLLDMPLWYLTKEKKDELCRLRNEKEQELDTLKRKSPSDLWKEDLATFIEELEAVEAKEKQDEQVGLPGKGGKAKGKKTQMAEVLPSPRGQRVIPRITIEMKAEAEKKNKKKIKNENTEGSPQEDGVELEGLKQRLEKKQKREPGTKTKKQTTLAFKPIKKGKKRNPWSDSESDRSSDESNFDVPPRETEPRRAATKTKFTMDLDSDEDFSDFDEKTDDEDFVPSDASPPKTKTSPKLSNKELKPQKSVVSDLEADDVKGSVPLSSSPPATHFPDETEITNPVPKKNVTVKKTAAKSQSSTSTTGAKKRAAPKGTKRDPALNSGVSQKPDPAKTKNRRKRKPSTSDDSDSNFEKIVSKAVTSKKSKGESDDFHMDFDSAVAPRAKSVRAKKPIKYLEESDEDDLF

`CCCCC(C#CC(=O)OC)O/C=C/C(=O)OC` (stereo not drawn): the 50% growth inhibitory concentration (GI50) – broadly, the concentration that inhibits growth by half – stood at 250 nM in the series with HBL-100 [1]; 2800 nM in the series with HeLa [2]; 240 nM in the series with SW1573 [3]; 3800 nM in the series on T47D [4]; 3100 nM in the series on WiDr [5]. Besides, the GI50 at 48 h in series [6] was found to be 1900 nM; in [7] it was 34000 nM; in series [37], 1300 nM. For the same compound, the Activity entry in the series on SW1573 [8] is “Dose-dependent effect”; in the series with HBL-100 [9] it was “Dose-dependent effect”; in the series with HeLa [10], “Dose-dependent effect”; in the series with T47D [11] it was “Dose-dependent effect”; in the series on WiDr [12], “Dose-dependent effect”; with HBL-100 [13], 6.7%. In addition, the Activity in the series on HBL-100 [14] was found to be 12%; in the series with HBL-100 [15], 5.3%; with HBL-100 [16], 12%; in the series with HeLa [17] it was 8.7%; with HeLa [18], 9%; with HeLa [19] it was 10%. Also, the Activity in the series on HeLa [20] turned out to be 11%; in the series on T47D [21], 12%; with T47D [22], 24%; in the series on T47D [23], 11%; in the series on T47D [24], 19%; in the series with WiDr [25] it was 12%. The Activity in the series with WiDr [26] is 21%; with WiDr [27], 11%; in the series on WiDr [28] it was 28%. The result (in the series on HeLa [29]; in the series on HeLa [30]; in the series on HeLa [31]; in series [36]) was inactive. The outcome in series [32], in series [33], in series [34] and in [35] was Active.

Consider `COC(=O)C#CC(O/C=C/C(=O)OC)C(C)C` (stereo not drawn), for which the results for the GI50 in the series with HBL-100 [1] and in the series on SW1573 [3] were 450 nM and 750 nM, respectively.

For the compound `COC(=O)C#CC(C)O/C=C/C(=O)OC` (stereo not drawn), the GI50 in the series with HBL-100 [1] is 300 nM; in the series with SW1573 [3], 1700 nM.

`Cc1ccc(S(=O)(=O)C#CC(O/C=C/S(=O)(=O)c2ccc(C)cc2)C(C)C)cc1` (stereo not drawn): the concentration for 50% growth inhibition (GI50) in the series with HBL-100 [1] stood at 3800 nM; in the series with SW1573 [3] it was 3200 nM.

With `CCCCCC(C#CC(=O)OC)O/C=C/C(=O)OC` (stereo not drawn), the results for the GI50 in the series with HBL-100 [1] and with SW1573 [3] were 1900 nM and 1700 nM, respectively.

With `CC1CCC(C(C)C)C(OC(=O)C#CC(O/C=C/C(=O)OC2CC(C)CCC2C(C)C)C(C)C)C1` (stereo not drawn), the GI50 in the series on HBL-100 [1] and in the series on SW1573 [3] was more than 100000 nM each time.

Consider `CCOC(=O)C#CC(O/C=C/C(=O)OCC)C(C)C` (stereo not drawn), for which the values for the GI50 in the series with HBL-100 [1] and with SW1573 [3] were 3000 nM and 2800 nM, respectively.

With `CCC(C#CC(=O)OC)O/C=C/C(=O)OC` (stereo not drawn), the GI50 is 320 nM in the series with HBL-100 [1] and 540 nM in the series with SW1573 [3].

For `CCCCCCC(C#CC(=O)O)O/C=C/C(=O)OC` (stereo not drawn), the GI50 in the series with HBL-100 [1] and in the series with SW1573 [3] was more than 100000 nM throughout.

`COC(=O)C#CC(CCc1ccccc1)O/C=C/C(=O)OC` (stereo not drawn): the GI50 in the series with HBL-100 [1] and in the series with SW1573 [3] was 2600 nM in each case.

Regarding `C#CC(O/C=C/C(=O)OC)c1ccccc1` (stereo not drawn), the GI50 in the series with HBL-100 [1] is 26000 nM; with SW1573 [3], 31000 nM.

In the case of `CCCC(C#CC(=O)OC)O/C=C/C(=O)OC` (stereo not drawn), the GI50 was 270 nM in the series with HBL-100 [1] and 320 nM in the series with SW1573 [3].

With `COC(=O)C#CC(O/C=C/C(=O)OC)C1CC1` (stereo not drawn), the GI50 stood at 250 nM with HBL-100 [1] and 1800 nM in the series with SW1573 [3].

`CCOC(=O)C#CC(C[C@@H](C)CCC=C(C)C)O/C=C/C(=O)OCC` (stereo partly drawn): the concentration for 50% growth inhibition (GI50) with HBL-100 [1] and in the series on SW1573 [3] was 2600 nM each time.
